Data from ChEMBL document CHEMBL1135125, “Cytotoxic alpha-bromoacrylic derivatives of low molecular weight” (Bioorg Med Chem Lett, 2002).
pIC50: −log10 of the molar value.

What was measured:
L1210 = assay: In vitro cytotoxicity against L1210 murine leukemia cells after 48 hr of continuous exposure; type: functional, cell-based; conditions: Mus musculus, L1210, 48 h
Summary of the method: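 L1210 murine leukaemia cells (from NCI) under continuous drug exposure for 48 h; IC50 taken from dose–response curves, mean±SE of at least two experiments.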

Caco-2 = assay: Caco-2 cell permeability coefficient was determined after 120 min of incubation; type: functional, cell-based; conditions: Homo sapiens
Summary of the method: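 Caco-2 cells grown 21 days on permeable polycarbonate transwell filters; apparent permeability coefficient measured after 120 min incubation per a published method; total compound recovery calculated at end of experiment.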

Mus musculus [1] = assay: Median survival time of mice injected with L1210 cells intraperitoneally versus untreated mice at an optimal (non toxic) dose of 12.5 mg/kg; type: functional; conditions: route intraperitoneal
Mus musculus [2] = assay: Median survival time of mice injected with L1210 cells intravenously versus untreated mice at an optimal (non toxic) dose of 50 mg/kg; type: functional; conditions: route intravenous
Mus musculus [3] = assay: Median survival time of mice injected with L1210 cells intravenously versus untreated mice at an optimal (non toxic) dose of 25 mg/kg; type: functional; conditions: route intravenous
Mus musculus [4] = assay: Median survival time of mice injected with L1210 cells intravenously versus untreated mice at an optimal (non toxic) dose of 100 mg/kg; type: functional; conditions: route intravenous
Mus musculus [5] = assay: Median survival time of mice injected with L1210 cells intravenously versus untreated mice at an optimal (non toxic) dose of 12.5 mg/kg; type: functional; conditions: route intravenous

| SMILES | pIC50 (L1210) | Papp (Caco-2) | further results |
| --- | --- | --- | --- |
| C=C(Br)C(=O)Nc1cc(C(=O)Nc2cc(C(=O)Nc3cc(C(=O)Nc4cc(C(=O)NCCN=C(N)N)n(C)c4)n(C)c3)n(C)c2)n(C)c1 | 8.74 |  |  |
| C=C(Br)C(=O)Nc1cc(C(=O)Nc2cc(C(=O)Nc3cc(C(=O)NCCN=C(N)N)n(C)c3)n(C)c2)n(C)c1 | 7.57 |  |  |
| C=C(Br)C(=O)Nc1cc(C(=O)Nc2cc(C(=O)NCCC(=N)N)n(C)c2)n(C)c1 | 5.89 | 5.58e-06 cm/s |  |
| C=C(Br)C(=O)Nc1cc(C(=O)Nc2cc(C(=O)Nc3cc(C(=O)NCCC(=N)N)n(C)c3)n(C)c2)n(C)c1.Cl |  | 1.52e-05 cm/s | T/C (Mus musculus [1]): 175% |
| C=C(F)C(=O)Nc1cc(C(=O)Nc2ccccc2)n(C)c1 | < 5.30 | 3.96e-05 cm/s |  |
| C=C(F)C(=O)Nc1cc(C(=O)Nc2cc(C(=O)Nc3cc(C(=O)Nc4cc(C(=O)NCCC(=N)N)n(C)c4)n(C)c3)n(C)c2)n(C)c1 | < 6.10 |  |  |
| C=CC(=O)Nc1cc(C(=O)Nc2cc(C(=O)Nc3cc(C(=O)Nc4cc(C(=O)NCCC(=N)N)n(C)c4)n(C)c3)n(C)c2)n(C)c1 | 5.70 |  |  |
| C=C(Br)C(=O)Nc1ccc(F)cc1 | 7.23 |  | T/C (Mus musculus [2]): 100% |
| C=C(Br)C(=O)Nc1cc(C(=O)NCCC(=N)N)n(C)c1 | < 5.60 | 6.9e-07 cm/s |  |
| C=C(Br)C(=O)Nc1cc(C(=O)Nc2cc(C(=O)Nc3cc(C(=O)Nc4cc(C(=O)NCCC(=N)N)n(C)c4)n(C)c3)n(C)c2)n(C)c1 |  | 3.82e-05 cm/s |  |
| C=C(Br)C(=O)Nc1ccc(N(C)C)cc1.Cl | 7.27 |  | T/C (Mus musculus [3]): 100% |
| C=C(Br)C(=O)Nc1cc(C(=O)NCCC#N)n(C)c1 | 7.28 |  | T/C (Mus musculus [4]): 100% |
| C=C(Br)C(=O)Nc1ccccc1 | 7.43 |  | T/C (Mus musculus [5]): 117% |
| C=C(Br)C(=O)Nc1cc(C(=O)Nc2cc(C(=O)NCCN=C(N)N)n(C)c2)n(C)c1 | < 6.30 |  |  |
| C=C(Br)C(=O)Nc1ccc(C(=N)N)cc1 | < 5.30 | 3.9e-06 cm/s |  |
| C=C(Br)C(=O)Nc1cc(C(=O)Nc2ccccc2)n(C)c1 | 7.37 | 1.2e-06 cm/s | T/C (Mus musculus [3]): 100% |
